# Test results taken from ChEMBL document CHEMBL2396592, “Discovery of Dap-3 polymyxin analogues for the treatment of multidrug-resistant Gram-negative nosocomial infections” (J Med Chem, 2013).
# Where a SMILES comes first, the peptide text is derived from it. Bridges are numbered along the chain shown (N, C = ends). [ ]: non-standard residue; d: D form. The star is where a group is joined. X12 = O=C(c1ccc(Cl)c(-c2ccccc2)c1)*; X17 = O=S(=O)(c1cccc(-c2ccccc2)c1)*; X19 = O=C(c1ccnc(-c2cccc(Cl)c2)c1)*; X2 = COc1ccc(C(=O)*)cc1-c1ccccc1; X1 = O=C(c1cnnc(-c2ccccc2)c1)*; X6 = CC[C@H](C)CCCCC(=O)*; Dab = NCC[C@H](N)C(=O)O; Dap = NC[C@H](N)C(=O)O
# Legend:
# [1] = Cytotoxicity against human RPTEC after 24 hrs by LDH assay; type: cell-based; settings: RPTEC cells, read-out: TC50
# Method in brief: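 Primary human renal proximal tubule epithelial cells in REGM (EGF, hydrocortisone, epinephrine, insulin, T3, transferrin, gentamycin/amphotericin-B, FBS). After 72 h of growth at 37 °C, 5% CO2, cells were exposed for 24 h to aqueous compound at 100, 67, 44, 30, 20 and 13 μM. LDH release into the supernatant was measured by kit and TC50 (μM) derived, with PMB and PMBN as controls.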
# Escherichia coli = test: Antibacterial activity against polymyxin-sensitive Escherichia coli isolate 1 assessed as growth inhibition by broth microdilution method; type: functional
# Klebsiella pneumoniae = test: Antibacterial activity against polymyxin-sensitive ESBL-positive Klebsiella pneumoniae clinical isolate 3700 assessed as growth inhibition by broth microdilution method; type: functional
# Acinetobacter baumannii [2] = test: Antibacterial activity against polymyxin-sensitive Acinetobacter baumannii clinical isolate 3167 assessed as growth inhibition by broth microdilution method; type: functional
# Acinetobacter baumannii [3] = test: Antibacterial activity against polymyxin-resistant Acinetobacter baumannii clinical isolate 1649 assessed as growth inhibition by broth microdilution method; type: functional
# Acinetobacter baumannii [4] = test: Bactericidal activity against polymyxin-resistant Acinetobacter baumannii clinical isolate 1649; type: functional
# Pseudomonas aeruginosa [5] = test: Antibacterial activity against polymyxin-sensitive Pseudomonas aeruginosa 1401 assessed as growth inhibition by broth microdilution method; type: functional
# Method in brief: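 CLSI broth microdilution MIC against P. aeruginosa 1401 (PA01) and 1402 (UC12120), the two strains used in the mouse thigh model.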
# Pseudomonas aeruginosa [6] = test: Antibacterial activity against polymyxin-resistant Pseudomonas aeruginosa clinical isolate 1646 assessed as growth inhibition by broth microdilution method; type: functional
# Method in brief: (§1)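 Test strain PA-1646 is a P. aeruginosa isolate with a mutated PmrAB two-component system. The system is constitutively active, so the modified lipid A moiety is constantly expressed on the cell surface, giving a polymyxin-resistant phenotype.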
# Pseudomonas aeruginosa [7] = test: Bactericidal activity against polymyxin-resistant Pseudomonas aeruginosa clinical isolate 1646; type: functional; method in brief: as §1
SMILES,CC50 at 24 h [1],MIC (Escherichia coli),MIC (Klebsiella pneumoniae),MIC (Acinetobacter baumannii [2]),MIC (Acinetobacter baumannii [3]),MBC (Acinetobacter baumannii [4]),MIC (Pseudomonas aeruginosa [5]),MIC (Pseudomonas aeruginosa [6]),MBC (Pseudomonas aeruginosa [7])
CC(C)C[C@@H]1NC(=O)[C@@H](Cc2ccccc2)NC(=O)[C@H](CCN)NC(=O)[C@@H](NC(=O)[C@H](CN)NC(=O)[C@@H](NC(=O)[C@H](CCN)NC(=O)c2ccnc(-c3cccc(Cl)c3)c2)[C@@H](C)O)CCNC(=O)[C@H]([C@@H](C)O)NC(=O)[C@H](CCN)NC(=O)[C@H](CCN)NC1=O (X19-[Dab]T[Dap][Dab][Dab][dF]L[Dab][Dab]T; lactam 4-C),34 µM,0.125 µg/mL,0.5 µg/mL,0.25 µg/mL,0.5 µg/mL,0.5 µg/mL,0.5 µg/mL,1 µg/mL,1 µg/mL
CC[C@H](C)CCCCC(=O)N[C@@H](CCN)C(=O)N[C@H](C(=O)N[C@@H](CN)C(=O)N[C@H]1CCNC(=O)[C@H]([C@@H](C)O)NC(=O)[C@H](CCN)NC(=O)[C@H](CCN)NC(=O)[C@H](CC(C)C)NC(=O)[C@@H](Cc2ccccc2)NC(=O)[C@H](CCN)NC1=O)[C@@H](C)O (X6-[Dab]T[Dap][Dab][Dab][dF]L[Dab][Dab]T; lactam 4-C),72 µM,0.125 µg/mL,0.125 µg/mL,0.125 µg/mL,4 µg/mL,4 µg/mL,0.5 µg/mL,1 µg/mL,2 µg/mL
CC(C)C[C@@H]1NC(=O)[C@@H](Cc2ccccc2)NC(=O)[C@H](CCN)NC(=O)[C@@H](NC(=O)[C@H](CN)NC(=O)[C@@H](NC(=O)[C@H](CCN)NC(=O)c2cnnc(-c3ccccc3)c2)[C@@H](C)O)CCNC(=O)[C@H]([C@@H](C)O)NC(=O)[C@H](CCN)NC(=O)[C@H](CCN)NC1=O (X1-[Dab]T[Dap][Dab][Dab][dF]L[Dab][Dab]T; lactam 4-C),84 µM,0.125 µg/mL,0.125 µg/mL,0.25 µg/mL,2 µg/mL,4 µg/mL,0.25 µg/mL,2 µg/mL,8 µg/mL
CC(C)C[C@@H]1NC(=O)[C@@H](Cc2ccccc2)NC(=O)[C@H](CCN)NC(=O)[C@@H](NC(=O)[C@H](CN)NC(=O)[C@@H](NC(=O)[C@H](CCN)NS(=O)(=O)c2cccc(-c3ccccc3)c2)[C@@H](C)O)CCNC(=O)[C@H]([C@@H](C)O)NC(=O)[C@H](CCN)NC(=O)[C@H](CCN)NC1=O (X17-[Dab]T[Dap][Dab][Dab][dF]L[Dab][Dab]T; lactam 4-C),42 µM,0.25 µg/mL,0.5 µg/mL,1 µg/mL,64 µg/mL,> 64 µg/mL,0.25 µg/mL,2 µg/mL,4 µg/mL
CC(C)C[C@@H]1NC(=O)[C@@H](Cc2ccccc2)NC(=O)[C@H](CCN)NC(=O)[C@@H](NC(=O)[C@H](CN)NC(=O)[C@@H](NC(=O)[C@H](CCN)NC(=O)c2ccc(Cl)c(-c3ccccc3)c2)[C@@H](C)O)CCNC(=O)[C@H]([C@@H](C)O)NC(=O)[C@H](CCN)NC(=O)[C@H](CCN)NC1=O (X12-[Dab]T[Dap][Dab][Dab][dF]L[Dab][Dab]T; lactam 4-C),14 µM,0.25 µg/mL,0.25 µg/mL,0.5 µg/mL,1 µg/mL,1 µg/mL,1 µg/mL,0.5 µg/mL,1 µg/mL
COc1ccc(C(=O)N[C@@H](CCN)C(=O)N[C@H](C(=O)N[C@@H](CN)C(=O)N[C@H]2CCNC(=O)[C@H]([C@@H](C)O)NC(=O)[C@H](CCN)NC(=O)[C@H](CCN)NC(=O)[C@H](CC(C)C)NC(=O)[C@@H](Cc3ccccc3)NC(=O)[C@H](CCN)NC2=O)[C@@H](C)O)cc1-c1ccccc1 (X2-[Dab]T[Dap][Dab][Dab][dF]L[Dab][Dab]T; lactam 4-C),27 µM,0.25 µg/mL,0.25 µg/mL,0.5 µg/mL,2 µg/mL,2 µg/mL,0.5 µg/mL,1 µg/mL,2 µg/mL
